20 compounds from ChEMBL document CHEMBL3872202, “Synthesis and biofilm formation reduction of pyrazole-4-carboxamide derivatives in some Staphylococcus aureus strains” (Eur J Med Chem, 2016) can be followed below.

The test system of series [1] is Staphylococcus aureus. The series can be described thus: Antibiofilm activity against Staphylococcus aureus ATCC 6538 after 24 hrs by crystal-violet stain based assay. In kind it is functional. The following applies: ATCC 6538, 24 h. In short, it runs like this:
(§1)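 Biofilm prevention: diluted bacterial suspension (OD about 0.040 at 570 nm) with sub-MIC concentrations from 300 to 0.3 added at time zero, 37 °C for 24 h in 24-well polystyrene plates. Wells washed three times with PBS, stained with 0.1% crystal violet for 30 min, and the stain redissolved in ethanol. OD read at 600 nm. Percent inhibition taken against untreated control wells. Triplicate, repeated at least twice.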

Series [2] concerns Staphylococcus aureus. Put plainly: Antibiofilm activity against Staphylococcus aureus ATCC 25923 after 24 hrs by crystal-violet stain based assay. In kind it is functional. The following applies: ATCC 25923, 24 h. The procedure, abridged:
as §1

Series [3] deals with Staphylococcus aureus. The series can be described thus: Antibiofilm activity against Staphylococcus aureus ATCC 29213 after 24 hrs by crystal-violet stain based assay. In kind it is functional. The following applies: ATCC 29213, 24 h. The procedure, abridged:
as §1

Series [4] concerns Staphylococcus aureus. Put plainly: Inhibition of Staphylococcus aureus ATCC 6538 planktonic growth at 250 uM after 24 hrs by microbroth dilution method. For orientation: Dilution methods test growth across graded concentrations, often in twofold steps.
Series [5] relates to Staphylococcus aureus. The series can be described thus: Inhibition of Staphylococcus aureus ATCC 29213 planktonic growth at 250 uM after 24 hrs by microbroth dilution method.
In series [6] the test system is Staphylococcus aureus. The series can be described thus: Inhibition of Staphylococcus aureus ATCC 25923 planktonic growth at 250 uM after 24 hrs by microbroth dilution method.
The subject of series [7] is Staphylococcus aureus. Put plainly: Antivirulence activity against Staphylococcus aureus ATCC 29213 infected in Galleria mellonella larvae assessed as increase in larvae survival at 1 mg/kg administered as single dose pretreated for 1 hr followed by bacterial infection measured every 24 hrs for 72 hrs relative to control. It counts as functional. The procedure, abridged: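 Galleria mellonella larvae given a single 1 mg/kg injection in PBS with 3% DMSO 1 h before inoculation with live S. aureus ATCC 29213, injected into alternate prolegs. Controls: untouched larvae, uninfected vehicle-injected larvae, uninfected compound-treated larvae, and vehicle-pretreated infected larvae. Larvae held at 37 °C, survival checked at 24, 48 and 72 h. Three replicates of four larvae per group, Tukey post hoc test.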

Series [8] in a line: Toxicity in Galleria mellonella assessed as effect on larval weight at 1 mg/kg administered as single dose measured every 24 hrs for 72 hrs. The following applies: in vivo. In kind it is organism-based. In short, it runs like this: (§2)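 Uninfected larvae given a single 1 mg/kg injection in PBS with 3% DMSO, alongside untreated and vehicle-only groups, three replicates of four larvae each. Larvae kept in starvation and monitored for weight loss and time to pupation/chrysalis formation as sub-lethal endpoints. Groups compared statistically.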

Series [9] can be described thus: Toxicity in Galleria mellonella assessed as effect on larval survival at 1 mg/kg administered as single dose measured every 24 hrs for 72 hrs. It counts as organism-based. The following applies: in vivo. The procedure, abridged: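 Larvae held at 37 °C and given a single 1 mg/kg injection in PBS with 3% DMSO. Controls were untreated larvae and vehicle-injected larvae. Three replicates of four larvae per group. Survival checked at 24, 48 and 72 h after injection. Results given as mean with SD and compared by post hoc Tukey test (P < 0.05).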

Series [10] in a line: Toxicity in Galleria mellonella assessed as effect on time to pupation at 1 mg/kg administered as single dose measured every 24 hrs for 72 hrs. In kind it is organism-based. The settings on record: in vivo. In short, it runs like this: as §2
In series [11] the test system is Staphylococcus aureus. Put plainly: Antibiofilm activity against Staphylococcus aureus ATCC 25923 after 24 hrs by safranin staining based assay. In kind it is functional. The following applies: ATCC 25923, 24 h.
Series [12] deals with Staphylococcus aureus. Put plainly: Antibiofilm activity against Staphylococcus aureus ATCC 6538 after 24 hrs by safranin staining based assay. It counts as functional. The following applies: ATCC 6538, 24 h.
Series [13] deals with Staphylococcus aureus. The series can be described thus: Antibiofilm activity against Staphylococcus aureus ATCC 29213 after 24 hrs by safranin staining based assay. It counts as functional. The following applies: ATCC 29213, 24 h.

With `CCOC(=O)c1cnn(-c2ccccn2)c1N`, the concentration for half-maximal inhibition (IC50) stood at 91 µM in the series with Staphylococcus aureus [1], 102 µM in the series on Staphylococcus aureus [2] and 31 µM with Staphylococcus aureus [3]. Besides, the “growth inhibition (GI)” value in the series with Staphylococcus aureus [4], with Staphylococcus aureus [5] and in the series with Staphylococcus aureus [6] was “Non-Toxic” throughout.
`CCOC(=O)c1cnn(-c2ccccc2)c1N`: the 50% inhibitory concentration (IC50) amounted to 95 µM in the series with Staphylococcus aureus [1], 222 µM with Staphylococcus aureus [2] and 34 µM in the series on Staphylococcus aureus [3]. In addition, the “growth inhibition (GI)” value in the series with Staphylococcus aureus [4], in the series with Staphylococcus aureus [5] and with Staphylococcus aureus [6] was “Non-Toxic” in each case.
For `Cc1c(C(=O)Nc2ccccc2)cnn1-c1ccccc1`, the IC50 in the series on Staphylococcus aureus [1] is 77 µM; in the series with Staphylococcus aureus [2] it was 112 µM; in the series on Staphylococcus aureus [3], 309 µM. Moreover, the “growth inhibition (GI)” value with Staphylococcus aureus [4], in the series on Staphylococcus aureus [5] and with Staphylococcus aureus [6] was “Non-Toxic” in each case.
For `Cc1c(C(=O)Nc2ccccc2)cnn1-c1cccc([N+](=O)[O-])c1`, the IC50 in the series on Staphylococcus aureus [1] worked out at 90 µM; in the series on Staphylococcus aureus [2] it was 64 µM; in the series with Staphylococcus aureus [3], 46 µM. In addition, the “growth inhibition (GI)” value with Staphylococcus aureus [4], with Staphylococcus aureus [5] and with Staphylococcus aureus [6] was “Non-Toxic” each time.
As to `CC(=O)/C(=C\NNc1cc(Cl)ccc1Cl)C(=O)Nc1ccccc1`, the IC50 with Staphylococcus aureus [1] was found to be 32 µM; with Staphylococcus aureus [2] it was 2.3 µM; with Staphylococcus aureus [3], 2.5 µM. In addition, the “growth inhibition (GI)” value with Staphylococcus aureus [4], with Staphylococcus aureus [5] and with Staphylococcus aureus [6] was “Non-Toxic” each time. Besides, the “fold change (FC)” value with Staphylococcus aureus [7] amounted to 1.6. The Activity entry in [8], in [9] and in series [10] was “Non-Toxic” in each case.
In the case of `Cc1cc(C(=O)Nc2ccccc2)n(-c2ccccc2)n1`, the IC50 is 54 µM in the series on Staphylococcus aureus [1], 74 µM in the series on Staphylococcus aureus [2] and 123 µM in the series with Staphylococcus aureus [3]. Also, the “growth inhibition (GI)” value with Staphylococcus aureus [4], with Staphylococcus aureus [5] and in the series with Staphylococcus aureus [6] was “Non-Toxic” each time.
Take `CCOC(=O)c1c(C)n[nH]c1N`: the figures for the IC50 in the series on Staphylococcus aureus [1], in the series on Staphylococcus aureus [2] and with Staphylococcus aureus [3] were 82 µM, 378 µM and 62 µM, respectively. Besides, the “growth inhibition (GI)” value in the series with Staphylococcus aureus [4], in the series on Staphylococcus aureus [5] and in the series on Staphylococcus aureus [6] was “Non-Toxic” each time.
Consider `Cc1c(C(=O)Nc2ccccc2)cnn1-c1cc(Cl)ccc1Cl`, for which the IC50 with Staphylococcus aureus [2] was 92 µM; with Staphylococcus aureus [3], 52 µM. Also, the “growth inhibition (GI)” value with Staphylococcus aureus [4], with Staphylococcus aureus [5] and in the series on Staphylococcus aureus [6] was “Non-Toxic” throughout.
`Cc1c(C(=O)Nc2ccccc2)cnn1-c1cccc(Cl)c1`: the results for the IC50 in the series with Staphylococcus aureus [1], with Staphylococcus aureus [2] and with Staphylococcus aureus [3] were 103 µM, 161 µM and 169 µM, respectively. Also, the “growth inhibition (GI)” value with Staphylococcus aureus [4], in the series with Staphylococcus aureus [5] and in the series with Staphylococcus aureus [6] was “Non-Toxic” each time.
For `CCOC(=O)/C(=N/Nc1cccc(C)c1)C(=O)c1cc(C)nn1CC`, the figures for the half-maximal inhibitory concentration (IC50) in the series with Staphylococcus aureus [11], in the series on Staphylococcus aureus [12] and in the series with Staphylococcus aureus [13] were 10 µM, 43 µM and 1.7 µM, respectively.
As for `Cc1c(C(=O)Nc2ccccc2)cnn1-c1cc(F)ccc1F`, the IC50 in the series with Staphylococcus aureus [1] was found to be 81 µM; with Staphylococcus aureus [2] it was 61 µM; in the series with Staphylococcus aureus [3] it was 89 µM. For the same compound, the “growth inhibition (GI)” value with Staphylococcus aureus [4], with Staphylococcus aureus [5] and in the series with Staphylococcus aureus [6] was “Non-Toxic” in each case.
As to `CCn1nc(C)cc1C(=O)/C(=N\Nc1cccc(Cl)c1)C(=O)O`, the figures for the IC50 in the series with Staphylococcus aureus [11], with Staphylococcus aureus [12] and in the series with Staphylococcus aureus [13] were 20 µM, 11 µM and 16 µM, respectively.
Consider `CCOC(=O)c1cnn(-c2ccc(S(N)(=O)=O)cc2)c1N`, for which the IC50 with Staphylococcus aureus [1] was 142 µM; in the series with Staphylococcus aureus [2], 77 µM; in the series on Staphylococcus aureus [3], 28 µM. Besides, the “growth inhibition (GI)” value in the series with Staphylococcus aureus [4], in the series with Staphylococcus aureus [5] and with Staphylococcus aureus [6] was “Non-Toxic” each time.
`Cc1c(C(=O)Nc2ccccc2)cnn1-c1ccc([N+](=O)[O-])cc1`: the figures for the 50% inhibitory concentration (IC50) in the series with Staphylococcus aureus [1], in the series with Staphylococcus aureus [2] and with Staphylococcus aureus [3] were 55 µM, 434 µM and 127 µM, respectively. The “growth inhibition (GI)” value in the series on Staphylococcus aureus [4], with Staphylococcus aureus [5] and in the series on Staphylococcus aureus [6] was “Non-Toxic” throughout.
For the compound `Cc1c(C(=O)Nc2ccccc2)cnn1-c1ccc(Cl)cc1`, the IC50 came to 30 µM in the series with Staphylococcus aureus [1], 552 µM in the series with Staphylococcus aureus [2] and 38 µM in the series with Staphylococcus aureus [3]. In addition, the “growth inhibition (GI)” value with Staphylococcus aureus [4], in the series with Staphylococcus aureus [5] and with Staphylococcus aureus [6] was “Non-Toxic” each time.
For `Cc1cc(C(=O)Nc2ccccc2)nn1-c1ccccc1`, the IC50 is 64 µM in the series on Staphylococcus aureus [1], 76 µM in the series with Staphylococcus aureus [2] and 54 µM with Staphylococcus aureus [3]. Also, the “growth inhibition (GI)” value in the series with Staphylococcus aureus [4], in the series with Staphylococcus aureus [5] and with Staphylococcus aureus [6] was “Non-Toxic” throughout.
With `CCOC(=O)/C(=N/Nc1ccccc1F)C(=O)c1cc(C)nn1CC`, the IC50 was found to be 42 µM in the series on Staphylococcus aureus [11], 0.9 µM in the series on Staphylococcus aureus [12] and 13 µM in the series with Staphylococcus aureus [13].
Regarding `Cc1c(C(=O)Nc2ccccc2)cnn1-c1ccc(C(F)(F)F)cc1`, the IC50 is 64 µM in the series with Staphylococcus aureus [2] and 46 µM with Staphylococcus aureus [3]. Moreover, the “growth inhibition (GI)” value in the series with Staphylococcus aureus [4], in the series with Staphylococcus aureus [5] and in the series on Staphylococcus aureus [6] was “Non-Toxic” each time.
With `CCOC(=O)c1cnn(C)c1N`, the IC50 with Staphylococcus aureus [2] is 159 µM; in the series with Staphylococcus aureus [3] it was 152 µM. Further, the “growth inhibition (GI)” value in the series on Staphylococcus aureus [4], in the series on Staphylococcus aureus [5] and in the series with Staphylococcus aureus [6] was “Non-Toxic” throughout.
Regarding `CCOC(=O)c1cn[nH]c1N`, the IC50 in the series with Staphylococcus aureus [1] is 85 µM; with Staphylococcus aureus [2], 213 µM; in the series on Staphylococcus aureus [3], 83 µM. For the same compound, the “growth inhibition (GI)” value with Staphylococcus aureus [4], with Staphylococcus aureus [5] and in the series on Staphylococcus aureus [6] was “Non-Toxic” in each case.

Usually IC50 stands for the concentration that inhibits the measured activity by half. Low values mean inhibition by little substance, high ones a need for much substance.
